Assay outcomes deposited in PubChem by several laboratories.
RGS4 block = inhibitors of human RGS4; P49798; HEK293 M3R/RGS4 inducible, Fluo-4 calcium flux; stronger effect = higher value; triggered by carbachol at its EC20; B-score at 10 µM; 310,000 compounds, 0.45% hits;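 active = B-score, a plate-corrected calcium signal, over three deviations above library mean, with baseline fluorescence within five deviations of library mean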;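 also: RGS4 expression induced by doxycycline in cells with stable M3 receptor; B-score is computed from the integrated fluorescence ratio over baseline after carbachol; higher B-score means a larger calcium signal and so more RGS4 inhibition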
Target sequence (P49798 whole entry, looked up): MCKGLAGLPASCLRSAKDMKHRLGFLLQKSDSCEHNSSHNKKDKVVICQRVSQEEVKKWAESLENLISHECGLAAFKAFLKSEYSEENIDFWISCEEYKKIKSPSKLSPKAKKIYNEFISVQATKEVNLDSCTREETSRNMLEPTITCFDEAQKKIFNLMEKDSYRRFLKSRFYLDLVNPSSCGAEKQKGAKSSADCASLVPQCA
MrgX1 PAM = allosterically activates human MrgX1 receptor signaling; 310,000 compounds, 0.63% hits; B-score at 10 µM; AID 588675; MrgX1-HEK293, Fluo-4 calcium flux, FDSS; stronger effect = higher value;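 active = plate-corrected calcium response at least 3 library SD above typical, normal starting fluorescence, not activating the receptor alone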;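 also: compound read alongside a low EC10 to EC30 dose of BAM8-22 agonist; peak minus trough fluorescence over baseline measured at the second addition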
Target sequence (Q96LB2 whole entry, looked up): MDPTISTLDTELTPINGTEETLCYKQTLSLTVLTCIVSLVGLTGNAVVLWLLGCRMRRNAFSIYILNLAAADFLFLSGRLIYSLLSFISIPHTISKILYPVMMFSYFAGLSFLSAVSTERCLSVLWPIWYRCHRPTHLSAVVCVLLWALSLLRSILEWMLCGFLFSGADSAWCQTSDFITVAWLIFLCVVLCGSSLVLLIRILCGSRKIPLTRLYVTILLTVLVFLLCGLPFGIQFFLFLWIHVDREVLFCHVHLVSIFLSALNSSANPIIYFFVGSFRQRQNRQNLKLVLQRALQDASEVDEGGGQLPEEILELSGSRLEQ
MrgX1 agonist = activates human MrgX1 receptor signaling | Q96LB2 | MrgX1-HEK293 cells, Fluo-4 calcium fluorescence, agonist mode; stronger effect = higher value | B-score at 10 µM | 310,000 compounds, 0.44% hits | AID 588627;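 active = calcium response B-score plate-corrected fluorescence ratio at least 3 library SD, with starting fluorescence B-score inside 5 SD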
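System: HEK293 cells stably expressing human MrgX1 receptor; Dosing: test compound in the initial addition of three; Schedule: overnight plating, then 30 min 37 °C plus 30 min room-temperature dye loading; Detection: kinetic calcium dye fluorescence, Fluo-4 NW; Controls: per-plate positive and negative controls for Z′ factor.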
MrgX1 antag = human MrgX1 receptor antagonism, primary screen; Q96LB2; MRGX1-HEK293 calcium flux, Fluo-4, BAM8-22 antagonism; stronger effect = lower value; B-score at 10 µM; 310,000 compounds, 1.3% hits;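 active = calcium-response B-score plate-corrected more than 3 library SD below zero, starting fluorescence within 5 deviations, no agonist response on first addition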;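 also: peak minus trough fluorescence over baseline after final BAM8-22 challenge near maximal dose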
RGS4 act = potentiators or activators of RGS4; B-score at 10 µM; HEK293 M3R/inducible RGS4, carbachol calcium flux Fluo4; stronger effect = lower value; 310,000 compounds, 0.92% hits;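 active = B-score of the integrated calcium signal more than 4 SD below the library mean, with starting fluorescence not abnormally high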;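 also: negative B-score means reduced calcium response which marks RGS4 activation or potentiation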
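Test system: HEK293 cells with stable M3R and inducible RGS4; also added: carbachol at ECmax as muscarinic agonist stimulus; schedule: dye loading 30 min 37 °C, buffer rest 30 min RT; technique: kinetic calcium fluorescence imaging with Fluo4-AM dye, 2 µM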
KCC2 mod = modulates chloride dependent transport by human KCC2. B-score of Tl+ flux slope (higher = more flux/activation; lower = inhibition) at 10 µM. KCC2 cells, thallium flux FluoZin-2 fluorescence. 190,000 compounds, 2.2% hits. AID 1456;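 active = thallium flux slope and its plate-corrected score both differing from the plate sample mean at a set confidence after two filtering rounds, in either direction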;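 also: slope of fluorescence scaled to starting intensity during 10 to 20 s after thallium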
KCC2 sec1 = confirmation of human KCC2 transport modulators; shares compounds with KCC2 mod; HEK293-KCC2, thallium flux, FluoZin2 fluorescence; stronger effect = higher value; normalised thallium flux (F/F0 slope) at 10 µM; 3,700 compounds, 15% hits; AID 1713;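 active = thallium flux slope above the same plate's solvent-only control mean plus 3 SD; inconclusive = the two replicate wells disagree; inactive = no significant difference from solvent-only control wells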
KCC2 bumet counter = thallium flux despite bumetanide block in KCC2 cells, secondary assay 3 | shares compounds with KCC2 mod | HEK293-KCC2 + bumetanide/ouabain, thallium flux FluoZin2; stronger effect = higher value | normalized thallium flux at 10 µM | 3,700 compounds, 49% hits;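 active = thallium entry rate above the same plate's blocked-transporter control wells by more than 3 SD; inconclusive = the two repeat wells disagree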;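 also: raw slope of fluorescence over initial fluorescence between 10 and 20 s after thallium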
KCC2 secondary2 = KCC2 (human) modulation, second secondary assay; HEK293-KCC2, thallium flux FluoZin2 fluorescence; actives lie on both sides; F/F0 rise rate, 10–20 s post-thallium; normalized thallium flux at 10 µM; 3,700 compounds, 23% hits; shares compounds with KCC2 mod;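 active = thallium flux slope more than 3 SD above or below the plate's solvent-only control mean, mostly below; inconclusive = the two repeat wells disagreed; inactive = no significant shift from solvent-only controls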;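 also: raw slope with 0.1% DMSO as baseline and bumetanide as block control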
HEK293 Tl flux = counter-screen for KCC2 modulators: effect in parental HEK293 cells. shares compounds with KCC2 mod. thallium flux FluoZin2, ouabain; baseline-ratio fluorescence slope, 10–20 s after thallium. thallium flux rate (normalised fluorescence) at 10 µM. 3,700 compounds, 46% hits. AID 1716;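 active = thallium flux rate significantly above the same plate's solvent-only control wells, beyond their mean plus 3 SD; inconclusive = the two replicate wells gave conflicting results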
KCC2 ouabain = KCC2 (human) modulation, ouabain retest; 3,700 compounds, 48% hits; shares compounds with KCC2 mod; AID 1717; HEK293-KCC2, thallium flux FluoZin2 fluorescence; bidirectional: low = inhibitor, high = activator; raw Tl+ flux slope (below DMSO = inhibition, above = activation) at 10 µM;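 active = thallium flux slope beyond 3 SD from same-plate DMSO control mean in most replicates, usually higher, sometimes lower; inconclusive = repeat tests gave conflicting results; inactive = no significant difference from controls in most replicates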;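 also: slope of initial-normalized fluorescence between seconds 10 and 20 after thallium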
HEK293 Tl flux2 = counter-screen for KCC2 modulators: effect in parental HEK293 cells. 3,700 compounds, 33% hits. shares compounds with KCC2 mod. thallium flux slope at 10 µM. thallium flux FluoZin-2 fluorescence slope;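 active = thallium flux slope above the same plate's solvent-control mean plus 3 SD in both duplicate wells; inconclusive = duplicate wells that disagreed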;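 also: run without ouabain in cells lacking the KCC2 cotransporter; slope of fluorescence scaled to its starting value between 10 and 20 s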
* = called active by the depositor; i = inactive; ? = inconclusive; . = no result shown. Rows were chosen to be rich in hits. Some 4.7% of all compounds tested hit in one or more screens of this group.

SMILES | RGS4 block | MrgX1 PAM | MrgX1 agonist | MrgX1 antag | RGS4 act | KCC2 mod | KCC2 sec1 | KCC2 bumet counter | KCC2 secondary2 | HEK293 Tl flux | KCC2 ouabain | HEK293 Tl flux2
COc1ccc(C(=S)N2CCOCC2)cc1OC(=O)c1ccc(C)cc1 | i | i | i | i | i | . | . | . | . | . | . | .
CCCCC(=O)Nc1cc(C)c(NC(=O)c2ccco2)cn1 | i | i | i | i | i | . | . | . | . | . | . | .
Cc1cc(/C=C2\SC(=S)NC2=O)cc(C)c1O | i | i | i | i | i | 7.6* | 0.006 | 0.036* | 0.027 | 0.02* | 0.027* | 0.02*
CN(Cc1ccccn1)C(=O)CC1C(=O)NCCN1Cc1cccc(Oc2ccccc2)c1 (configuration not stated) | i | i | i | i | i | -0.2 | . | . | . | . | . | .
CC1CCN(C(=O)c2ccc(SCc3ccccc3F)c([N+](=O)[O-])c2)CC1 | i | i | i | i | i | -3.4* | 0.0068 | 0.0052 | 0.025* | 0.008 | ? | 0.0097
O=[N+]([O-])c1ccc(Sc2cccc3cccnc23)c([N+](=O)[O-])c1 | i | i | i | i | i | . | 0.015* | 0.053* | 0.035 | ? | 0.035* | 0.013
Cc1ccccc1NCC(=O)N/N=C/c1ccc([N+](=O)[O-])cc1 | i | i | i | i | i | -5.8* | 0.0075 | 0.0049 | ? | 0.008 | 0.018 | 0.0099
C/C=C/c1ccc(OCC(O)CN(C)Cc2ccc(SC)cc2)c(OC)c1 (configuration not stated) | i | i | i | i | i | . | . | . | . | . | . | .
O=C(CS(=O)(=O)c1ccccc1Cl)N1CCOCC1 | i | i | i | i | i | . | . | . | . | . | . | .
CC1(c2ccc(OC(F)F)cc2)NC(=O)N(CC(=O)Nc2ccc(F)cc2)C1=O (configuration not stated) | i | i | i | i | i | . | . | . | . | . | . | .
COCCN(C(=O)c1csnn1)C(C(=O)NC1CCCC1)c1ccccc1F (configuration not stated) | i | i | i | i | i | . | . | . | . | . | . | .
O=C(CSc1ccc(-c2ccco2)nn1)Nc1ccccc1F | i | i | i | i | i | . | . | . | . | . | . | .
CCOc1cc(CNCCc2ccc(S(N)(=O)=O)cc2)cc(Cl)c1OCc1ccccc1 | i | i | i | i | i | . | ? | 0.0046 | 0.031 | 0.0081 | 0.017 | 0.011
COc1ccc(SC[C@H](CC(C)C)N2CCN(C)CCC2=O)cc1 | i | i | i | i | i | 0.022 | . | . | . | . | . | .
CCN(CC)S(=O)(=O)c1ccc(NC(=O)CSc2ncnc3ccccc23)cc1 | i | i | i | i | i | -5.2* | 0.0092 | 0.0071 | ? | 0.0066 | 0.013* | 0.011
CCN(CC)S(=O)(=O)c1cccc(-c2nnc(SC(C)C(=O)NCCC3=CCCCC3)o2)c1 (configuration not stated) | i | i | i | i | i | -2.4* | 0.0091 | 0.0047 | 0.034 | 0.0069 | 0.018 | 0.01
CC(C)CC(=O)NC1(C(F)(F)F)C(=O)Nc2c1c(=O)n(C)c(=O)n2C (configuration not stated) | i | i | i | i | i | -3.5* | 0.0062 | 0.0051 | 0.033 | 0.0082 | 0.021 | 0.011
O=C(CSc1cn[nH]n1)Nc1ccc(Cl)cc1Cl | i | i | i | i | i | . | . | . | . | . | . | .
COc1ccc(NC(=S)NC(=O)c2ccc(Br)o2)cc1 | i | i | i | i | i | 100* | 0.057* | 0.14* | 0.061* | 0.12* | 0.11* | 0.053*
O=C(NC(=S)Nc1cccc2ncccc12)c1ccccc1 | i | i | i | i | i | 4.5* | 0.0059 | 0.01* | 0.03 | 0.011* | 0.021 | ?
CCOC(=O)c1[nH]c2ccc(F)cc2c1NC(=O)CCN1CCOCC1 | i | i | i | i | i | -0.6 | . | . | . | . | . | .
NNC(=O)C1=NOC(CNc2ncc(C(F)(F)F)cc2Cl)C1 (configuration not stated) | i | i | i | i | i | -0.57 | . | . | . | . | . | .
CCOC(=O)C1(CCCc2ccccc2)CCN(Cc2cnc(C)s2)CC1 | i | i | i | i | i | -4.9* | ? | 0.0056 | ? | 0.0082 | 0.024 | 0.0089
Nc1c2c(nc3ccc(Br)cc13)N(c1ccccc1)CC2 | . | i | i | i | . | -0.073 | . | . | . | . | . | .
CCc1ccc(C(=O)Cc2cc3cccc(OC)c3oc2=O)cc1 | i | i | i | i | i | . | . | . | . | . | . | .
SMILES | RGS4 block | MrgX1 PAM | MrgX1 agonist | MrgX1 antag | RGS4 act | KCC2 mod | KCC2 sec1 | KCC2 bumet counter | KCC2 secondary2 | HEK293 Tl flux | KCC2 ouabain | HEK293 Tl flux2
COc1ccccc1NC(=S)N(C(C)C)C(C)c1ccccn1 (configuration not stated) | i | i | i | i | i | 0.31 | . | . | . | . | . | .
COC(=O)CCN(C(=O)c1ccc(OC(C)=O)cc1)c1ccccn1 | i | i | i | i | i | -3.8* | 0.016 | 0.005 | 0.027 | 0.0076 | 0.016 | 0.011
Cc1c(OC(C)C(=O)N2C[C@H]3C[C@@H](C2)c2cccc(=O)n2C3)ccc2c3c(c(=O)oc12)CCCC3 (some centres not stated) | i | i | i | i | i | . | . | . | . | . | . | .
O=C(COc1ccccc1)NC(=S)Nc1ccc(Br)cn1 | i | i | i | i | i | 85* | 0.0071 | 0.045* | 0.048* | 0.053* | 0.052* | 0.041*
Cc1ccc2nsnc2c1NS(=O)(=O)c1c(C)ccc2nsnc12 | i | i | i | i | i | 7.6* | 0.0064 | 0.028* | 0.035 | 0.02* | 0.029* | 0.019*
CC12CCC(C(=O)N(CC(O)CN3CCN(Cc4ccccc4)CC3)C1=O)C2(C)C (configuration not stated) | i | i | i | i | i | -1.1 | . | . | . | . | . | .
